Results: ChEMBL document CHEMBL1255460, “Cyclotide interactions with the nematode external surface” (Antimicrob Agents Chemother, 2010)
Calls of active or inactive are those of the source. No cut-off for these calls is given here.

Legend:
Assay type in all cases: functional, organism-based
[1] = tested on: Haemonchus contortus; assay: Antiparasitic activity against adult Haemonchus contortus assessed as decrease in motility
In short: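 Adult worms in groups of 10 in RPMI-based medium at 37°C, given ivermectin in DMSO at 0.1 to 100 nM, with 0.2% DMSO controls. Motility scored 30 h after start, using the O'Grady and Kotze system. Triplicate.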

[2] = tested on: Haemonchus contortus; assay: Antiparasitic activity against adult Haemonchus contortus assessed as [3H]inulin uptake at 10 nM
In short: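 Adult females taken from sheep abomasa 10 to 15 weeks postinfection, held in RPMI 1640-based medium (pH 6.8) at 37°C, in groups of 10. Ivermectin in DMSO given at 0.1 to 100 nM; DMSO-only controls at 0.2% final. [3H]inulin (4 μCi/ml final) added after 6 h. After a further 24 h, worms solubilized in 0.5 M KOH at 50°C overnight, neutralized, and radioactivity counted. Done in triplicate.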

[3] = tested on: Haemonchus contortus; assay: Antiparasitic activity against adult Haemonchus contortus assessed as [3H]inulin uptake at 1000 nM
[4] = tested on: Haemonchus contortus; assay: Antiparasitic activity against adult Haemonchus contortus assessed as reduction in FITC-dextran uptake at 10 nM after 24 hrs
In short: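 Groups of about 10 adult worms held 6 h with or without 10 nM ivermectin. FITC-dextran (40 kDa, 5 mg/ml final) then added. After 24 h, worms washed in PBS, fixed in 10% formalin, and photographed under white and UV light as a measure of feeding.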

[5] = tested on: Haemonchus contortus; assay: Antiparasitic activity against adult Haemonchus contortus pharyngeal ligation model assessed as decrease [3H]inulin uptake at 10 nM

IVERMECTIN
Activity [1]: Dose-dependent effect
Activity [2]: inactive
Activity [3]: inactive
Activity [4]: Active
Activity [5]: Active
